In ChEMBL document CHEMBL1127626, “Synthesis and molecular modeling of 1-phenyl-1,2,3,4-tetrahydroisoquinolines and related 5,6,8,9-tetrahydro-13bH-dibenzo[a,h]quinolizines as D1 dopamine antagonists” (J Med Chem, 1994):
Several values for one entry are separate records, joined by “and”; a condition that tells them apart may be missing. Equal values may be shown once.

Experiments:
D(2) dopamine receptor [1] = molecular target: T1, D(2) dopamine receptor (Rattus norvegicus, UniProt P61169); test: Binding affinity towards dopamine […] receptor using [3H]spiperone was determined in rat striatal membranes; assay type: cell membranes, Striatum, Membrane
T1 sequence (P61169 whole entry): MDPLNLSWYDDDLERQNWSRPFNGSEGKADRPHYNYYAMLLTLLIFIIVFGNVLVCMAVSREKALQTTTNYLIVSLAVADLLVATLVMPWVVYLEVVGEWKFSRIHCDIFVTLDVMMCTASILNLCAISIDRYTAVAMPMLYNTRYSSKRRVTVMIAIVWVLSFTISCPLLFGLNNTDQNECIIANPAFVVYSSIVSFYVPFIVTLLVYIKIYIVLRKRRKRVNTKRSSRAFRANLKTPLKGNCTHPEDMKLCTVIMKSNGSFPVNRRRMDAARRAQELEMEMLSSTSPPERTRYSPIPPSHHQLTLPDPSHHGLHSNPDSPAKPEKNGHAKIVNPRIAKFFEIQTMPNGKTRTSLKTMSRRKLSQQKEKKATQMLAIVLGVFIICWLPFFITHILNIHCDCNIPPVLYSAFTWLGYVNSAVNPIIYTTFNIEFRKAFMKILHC

D(1A) dopamine receptor [2] = molecular target: T2, D(1A) dopamine receptor (Rattus norvegicus, UniProt P18901); test: Binding affinity towards dopamine receptor D1 using [3H]SCH-23390 was determined in rat striatal membranes; assay type: cell membranes, Striatum, Membrane
T2 sequence (P18901 whole entry): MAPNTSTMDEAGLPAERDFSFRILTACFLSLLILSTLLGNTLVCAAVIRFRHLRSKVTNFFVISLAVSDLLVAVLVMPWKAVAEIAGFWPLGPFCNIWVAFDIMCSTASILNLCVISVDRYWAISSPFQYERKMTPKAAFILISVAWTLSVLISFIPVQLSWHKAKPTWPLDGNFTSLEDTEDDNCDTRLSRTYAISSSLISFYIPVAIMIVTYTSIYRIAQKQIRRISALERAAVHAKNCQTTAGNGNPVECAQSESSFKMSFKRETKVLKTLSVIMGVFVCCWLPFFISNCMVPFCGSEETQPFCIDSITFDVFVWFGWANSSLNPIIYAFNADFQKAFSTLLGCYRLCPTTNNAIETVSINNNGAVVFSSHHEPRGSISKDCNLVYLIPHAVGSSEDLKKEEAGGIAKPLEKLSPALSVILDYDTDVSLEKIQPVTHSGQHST

D(1A) dopamine receptor [3] = molecular target: T2, D(1A) dopamine receptor; test: Binding affinity against dopamine receptor D1
[4] = molecular target: Dopamine receptors; D1 & D2 (Rattus norvegicus) (UniProt P18901+P61169); test: Selectivity for D1 receptor was determined as the ratio of Ki (D2) to that of Ki (D1); assay type: protein assay
Method in brief: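 D2 used 0.02 nM [3H]spiperone with 50 nM ketanserin; D1 used 0.25 nM [3H]SCH23390. IC50 from Hill plot linear regression, converted to Ki via Cheng-Prusoff.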

D(2) dopamine receptor [5] = molecular target: T1, D(2) dopamine receptor; test: Binding affinity against dopamine (D2) receptor
Method in brief: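 Competition with 0.02 nM [3H]spiperone plus 50 nM ketanserin to mask 5-HT2 sites; chlorpromazine defines nonspecific. 37 °C 15 min, glass-fiber filtration. IC50 from Hill plot linear regression, Ki by Cheng-Prusoff; mean ± SEM.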

Structure (SMILES)	Ki (D(2) dopamine receptor [1])	Ki (D(1A) dopamine receptor [2])	Ki (D(1A) dopamine receptor [3])	Ratio [4]	Log Ki (D(1A) dopamine receptor [3])	Ki (D(2) dopamine receptor [5])
CN1Cc2cc(Cl)c(O)cc2C(c2ccccc2)C1 (racemic)			178 nM and 87.1 nM	3		
CN1CCc2cc(Cl)c(O)cc2C1Cc1ccccc1 (racemic)				5.39		
CCCN1CCc2cc(Cl)c(O)cc2C1c1ccccc1 (racemic)		179 nM	178 nM	10.6		1910 nM
CN1CCc2cc(O)c(O)cc2C1c1ccccc1 (racemic)	0.29 µM	370 nM	186 nM	1.27		295 nM
Oc1cc2c(cc1Cl)CNCC2c1ccccc1 (racemic)			282 nM	6.4		
CN1CCc2cc(O)ccc2[C@H]1c1ccccc1	> 5 µM	> 5000 nM	> 10000 nM			
Oc1cc2c(cc1Cl)CCNC2c1ccccc1 (racemic)		743 nM	141 nM	35.4		3720 nM
Oc1cc2c(cc1Cl)CCN1CCc3ccccc3C21 (racemic)	> 5 µM	830 nM	417 nM			
CN1CCc2ccc(O)cc2C1c1ccccc1 (racemic)	> 5 µM	> 5000 nM	> 10000 nM			
Oc1cc2c(cc1O)C1c3ccccc3CCN1CC2 (racemic)	> 5 µM	2700 nM	1380 nM			

The remaining lines, values ahead:

Ki (D(2) dopamine receptor [1])	Ki (D(1A) dopamine receptor [2])	Ki (D(1A) dopamine receptor [3])	Ratio [4]	Log Ki (D(1A) dopamine receptor [3])	Ki (D(2) dopamine receptor [5])	Structure (SMILES)
> 3 µM	138 nM	141 nM				CN1Cc2ccccc2C2c3cc(O)c(Br)cc3CCC21 (racemic)
		9.12 nM	206	-8.04		CN1CCc2cc(Cl)c(O)cc2[C@@H]1c1ccccc1
> 5 µM	> 5000 nM	8.32 nM				CN1CCc2cc(Br)c(O)cc2[C@H]1c1ccccc1
		6.61 nM	43.4		19500 nM	CN1CCc2cc(Cl)c(O)cc2[C@H]1c1ccccc1
1.3 µM	8.3 nM	8.32 nM	157		1320 nM	CN1CCc2cc(Br)c(O)cc2[C@@H]1c1ccccc1
